Experiment [1] concerns SU-DHL-5. Briefly: Antiproliferative activity against human SU-DHL-5 cells assessed as cell viability at 10 uM by CellTiter-Glo luminescent cell viability assay (reference value: 100%). To be noted: read-out: Activity. The experiment is classed as functional. (In general: ATP-based viability assays read luminescence as a measure of living cells.)
For experiment [2], the system named is MOLT-4. The experiment in a line: Antiproliferative activity against human MOLT-4 cells assessed as cell viability at 20 uM by CellTiter-Glo luminescent cell viability assay (reference value: 100%). The experiment is classed as functional. To be noted: read-out: Activity.
The target of experiment [3] is PI3-kinase p110-alpha/p85-alpha (Homo sapiens, UniProt P42336). The experiment in a line: Inhibition of recombinant human full length N-terminal His-tagged p110alpha/p85alpha expressed in baculovirus expression system measured after 60 mins in presence of ATP by ATP-competitive binding assay. The essentials:
(§1)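 SelectScreen ATP-competitive assay using 10-point titration with 1 μM top final compound concentration. Kinase, substrate and ATP mixed in 30 mM HEPES buffer and reacted 60 min. IC50 taken as the mean of three independent experiments.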

Experiment [4] has as its target Phosphatidylinositol 4,5-bisphosphate 3-kinase catalytic subunit beta isoform (Homo sapiens, UniProt P42338). Briefly: Inhibition of recombinant human full length His-tagged p110beta expressed in baculovirus expression system measured after 60 mins in presence of ATP by ATP-competitive binding assay. An outline of the steps:
as §1

Experiment [5] addresses Phosphatidylinositol 4,5-bisphosphate 3-kinase catalytic subunit gamma isoform (Homo sapiens, UniProt P48736). The experiment in a line: Inhibition of recombinant human full length His-tagged p110gamma expressed in baculovirus expression system measured after 60 mins in presence of ATP by ATP-competitive binding assay. The essentials:
as §1

The target of experiment [6] is PI3-kinase p110-delta/p85-alpha (Homo sapiens, UniProt O00329). The experiment in a line: Inhibition of recombinant human full length His-tagged p110delta/p85alpha expressed in baculovirus expression system measured after 60 mins in presence of ATP by ATP-competitive binding assay. An outline of the steps:
as §1

The species named for experiment [7] is Homo sapiens. Briefly: Selectivity ratio of IC50 for recombinant human full length His-tagged p110gamma expressed in baculovirus expression system to IC50 for recombinant human full length His-tagged p110delta/p85alpha expressed in baculovirus expression system.

Molecules are shown by their SMILES.

PI3-kinase p110-alpha/p85-alpha, sequence (P27986 whole entry): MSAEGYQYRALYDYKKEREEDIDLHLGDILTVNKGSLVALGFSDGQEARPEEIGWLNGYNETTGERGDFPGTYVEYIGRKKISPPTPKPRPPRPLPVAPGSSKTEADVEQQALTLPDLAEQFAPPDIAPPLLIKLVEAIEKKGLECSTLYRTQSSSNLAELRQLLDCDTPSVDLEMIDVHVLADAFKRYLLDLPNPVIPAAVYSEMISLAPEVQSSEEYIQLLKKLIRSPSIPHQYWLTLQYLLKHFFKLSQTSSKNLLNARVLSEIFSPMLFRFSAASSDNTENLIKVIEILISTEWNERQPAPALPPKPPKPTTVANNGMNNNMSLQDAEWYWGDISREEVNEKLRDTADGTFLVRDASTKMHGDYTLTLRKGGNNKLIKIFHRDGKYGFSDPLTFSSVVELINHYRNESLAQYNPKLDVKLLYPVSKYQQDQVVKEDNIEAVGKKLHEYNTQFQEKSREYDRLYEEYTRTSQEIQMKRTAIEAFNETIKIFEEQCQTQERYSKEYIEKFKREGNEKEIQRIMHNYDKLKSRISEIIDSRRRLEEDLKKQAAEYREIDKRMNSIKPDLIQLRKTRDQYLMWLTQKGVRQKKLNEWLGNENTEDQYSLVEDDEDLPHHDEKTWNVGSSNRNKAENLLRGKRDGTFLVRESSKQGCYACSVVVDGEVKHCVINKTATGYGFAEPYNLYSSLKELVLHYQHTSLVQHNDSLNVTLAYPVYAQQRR
PI3-kinase p110-alpha/p85-alpha, sequence (P42336 whole entry): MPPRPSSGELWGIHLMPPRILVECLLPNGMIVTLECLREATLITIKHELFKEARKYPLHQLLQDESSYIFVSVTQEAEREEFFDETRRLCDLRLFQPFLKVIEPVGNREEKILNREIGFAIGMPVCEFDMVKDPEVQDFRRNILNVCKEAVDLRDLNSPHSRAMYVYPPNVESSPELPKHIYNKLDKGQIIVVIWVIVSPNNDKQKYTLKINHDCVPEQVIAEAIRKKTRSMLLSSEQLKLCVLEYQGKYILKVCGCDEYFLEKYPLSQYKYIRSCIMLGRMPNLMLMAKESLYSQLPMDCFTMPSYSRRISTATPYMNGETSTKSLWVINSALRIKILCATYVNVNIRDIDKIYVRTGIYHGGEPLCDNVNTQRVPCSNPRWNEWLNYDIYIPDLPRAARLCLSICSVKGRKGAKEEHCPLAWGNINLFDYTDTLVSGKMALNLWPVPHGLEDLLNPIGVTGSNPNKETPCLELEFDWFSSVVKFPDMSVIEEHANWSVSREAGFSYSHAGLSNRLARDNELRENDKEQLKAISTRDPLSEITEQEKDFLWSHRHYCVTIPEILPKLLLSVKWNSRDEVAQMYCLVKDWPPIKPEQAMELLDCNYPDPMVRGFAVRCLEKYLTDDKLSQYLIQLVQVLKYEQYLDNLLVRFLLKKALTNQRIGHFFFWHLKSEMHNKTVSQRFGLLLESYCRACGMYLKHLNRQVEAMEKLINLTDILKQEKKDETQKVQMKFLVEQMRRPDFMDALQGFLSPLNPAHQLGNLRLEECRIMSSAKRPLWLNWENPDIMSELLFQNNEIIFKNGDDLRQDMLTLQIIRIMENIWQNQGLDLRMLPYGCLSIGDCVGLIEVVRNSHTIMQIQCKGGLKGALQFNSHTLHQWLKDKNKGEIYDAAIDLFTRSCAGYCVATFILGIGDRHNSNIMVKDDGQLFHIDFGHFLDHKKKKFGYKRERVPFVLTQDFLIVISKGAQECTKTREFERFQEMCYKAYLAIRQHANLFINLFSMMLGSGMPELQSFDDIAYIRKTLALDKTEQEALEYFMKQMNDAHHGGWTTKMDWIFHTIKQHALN
PI3-kinase p110-delta/p85-alpha, sequence (P27986 whole entry): as the sequence (P27986 whole entry) above
PI3-kinase p110-delta/p85-alpha, sequence (O00329 whole entry): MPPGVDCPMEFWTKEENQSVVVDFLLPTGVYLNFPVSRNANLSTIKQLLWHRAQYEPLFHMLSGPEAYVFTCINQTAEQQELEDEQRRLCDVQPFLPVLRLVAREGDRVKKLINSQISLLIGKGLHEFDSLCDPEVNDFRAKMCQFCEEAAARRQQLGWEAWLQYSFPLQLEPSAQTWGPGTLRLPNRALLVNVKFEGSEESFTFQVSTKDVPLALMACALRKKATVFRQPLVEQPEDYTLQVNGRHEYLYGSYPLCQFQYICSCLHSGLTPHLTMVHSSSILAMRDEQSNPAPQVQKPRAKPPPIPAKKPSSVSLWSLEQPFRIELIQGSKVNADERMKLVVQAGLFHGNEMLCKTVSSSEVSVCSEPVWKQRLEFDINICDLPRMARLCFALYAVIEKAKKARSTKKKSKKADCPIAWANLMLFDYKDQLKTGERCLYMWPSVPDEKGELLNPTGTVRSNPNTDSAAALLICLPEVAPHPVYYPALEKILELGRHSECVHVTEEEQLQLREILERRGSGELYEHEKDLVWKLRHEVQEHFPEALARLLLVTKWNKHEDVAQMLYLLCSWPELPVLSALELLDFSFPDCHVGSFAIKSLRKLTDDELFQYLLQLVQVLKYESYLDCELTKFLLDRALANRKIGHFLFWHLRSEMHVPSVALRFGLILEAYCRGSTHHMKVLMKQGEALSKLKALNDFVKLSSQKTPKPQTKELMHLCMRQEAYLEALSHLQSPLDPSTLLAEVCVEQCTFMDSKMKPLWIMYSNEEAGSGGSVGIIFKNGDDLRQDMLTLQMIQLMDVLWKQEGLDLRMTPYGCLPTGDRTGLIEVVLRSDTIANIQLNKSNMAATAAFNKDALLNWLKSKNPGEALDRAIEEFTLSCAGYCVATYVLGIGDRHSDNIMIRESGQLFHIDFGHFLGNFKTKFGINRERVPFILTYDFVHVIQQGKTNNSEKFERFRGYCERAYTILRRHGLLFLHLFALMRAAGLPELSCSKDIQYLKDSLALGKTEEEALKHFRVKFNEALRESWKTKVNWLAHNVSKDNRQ
Phosphatidylinositol 4,5-bisphosphate 3-kinase catalytic subunit gamma isoform, sequence (P48736 whole entry, canonical isoform): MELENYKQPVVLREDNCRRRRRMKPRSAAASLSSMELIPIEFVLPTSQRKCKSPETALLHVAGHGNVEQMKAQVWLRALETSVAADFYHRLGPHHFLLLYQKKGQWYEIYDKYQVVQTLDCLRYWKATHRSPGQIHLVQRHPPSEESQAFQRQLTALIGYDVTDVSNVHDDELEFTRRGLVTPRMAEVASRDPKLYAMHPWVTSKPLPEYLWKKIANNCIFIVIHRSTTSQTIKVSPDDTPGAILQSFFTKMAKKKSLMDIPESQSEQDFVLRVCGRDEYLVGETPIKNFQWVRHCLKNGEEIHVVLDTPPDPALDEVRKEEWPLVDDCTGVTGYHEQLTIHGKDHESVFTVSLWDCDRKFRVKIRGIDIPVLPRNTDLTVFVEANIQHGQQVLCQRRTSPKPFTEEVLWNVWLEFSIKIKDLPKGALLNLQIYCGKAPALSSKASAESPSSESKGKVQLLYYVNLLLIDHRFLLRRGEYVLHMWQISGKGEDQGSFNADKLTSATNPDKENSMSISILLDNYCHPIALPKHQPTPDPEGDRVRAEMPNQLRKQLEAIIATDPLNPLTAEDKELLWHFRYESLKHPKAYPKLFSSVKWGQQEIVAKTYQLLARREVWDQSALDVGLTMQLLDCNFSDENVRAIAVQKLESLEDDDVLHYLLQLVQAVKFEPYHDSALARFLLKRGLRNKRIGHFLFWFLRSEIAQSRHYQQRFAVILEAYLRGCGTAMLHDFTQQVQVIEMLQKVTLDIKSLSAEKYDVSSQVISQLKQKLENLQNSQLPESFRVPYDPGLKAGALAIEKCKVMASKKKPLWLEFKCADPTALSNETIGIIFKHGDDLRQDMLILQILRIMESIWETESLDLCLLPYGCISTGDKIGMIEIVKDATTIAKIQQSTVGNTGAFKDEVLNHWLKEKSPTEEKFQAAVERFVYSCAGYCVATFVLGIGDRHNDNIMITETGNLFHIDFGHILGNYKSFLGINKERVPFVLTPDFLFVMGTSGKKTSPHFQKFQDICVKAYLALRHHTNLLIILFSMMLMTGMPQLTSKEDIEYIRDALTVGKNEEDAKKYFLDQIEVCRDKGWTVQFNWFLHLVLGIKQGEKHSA
Phosphatidylinositol 4,5-bisphosphate 3-kinase catalytic subunit beta isoform, sequence (P42338 whole entry, canonical isoform): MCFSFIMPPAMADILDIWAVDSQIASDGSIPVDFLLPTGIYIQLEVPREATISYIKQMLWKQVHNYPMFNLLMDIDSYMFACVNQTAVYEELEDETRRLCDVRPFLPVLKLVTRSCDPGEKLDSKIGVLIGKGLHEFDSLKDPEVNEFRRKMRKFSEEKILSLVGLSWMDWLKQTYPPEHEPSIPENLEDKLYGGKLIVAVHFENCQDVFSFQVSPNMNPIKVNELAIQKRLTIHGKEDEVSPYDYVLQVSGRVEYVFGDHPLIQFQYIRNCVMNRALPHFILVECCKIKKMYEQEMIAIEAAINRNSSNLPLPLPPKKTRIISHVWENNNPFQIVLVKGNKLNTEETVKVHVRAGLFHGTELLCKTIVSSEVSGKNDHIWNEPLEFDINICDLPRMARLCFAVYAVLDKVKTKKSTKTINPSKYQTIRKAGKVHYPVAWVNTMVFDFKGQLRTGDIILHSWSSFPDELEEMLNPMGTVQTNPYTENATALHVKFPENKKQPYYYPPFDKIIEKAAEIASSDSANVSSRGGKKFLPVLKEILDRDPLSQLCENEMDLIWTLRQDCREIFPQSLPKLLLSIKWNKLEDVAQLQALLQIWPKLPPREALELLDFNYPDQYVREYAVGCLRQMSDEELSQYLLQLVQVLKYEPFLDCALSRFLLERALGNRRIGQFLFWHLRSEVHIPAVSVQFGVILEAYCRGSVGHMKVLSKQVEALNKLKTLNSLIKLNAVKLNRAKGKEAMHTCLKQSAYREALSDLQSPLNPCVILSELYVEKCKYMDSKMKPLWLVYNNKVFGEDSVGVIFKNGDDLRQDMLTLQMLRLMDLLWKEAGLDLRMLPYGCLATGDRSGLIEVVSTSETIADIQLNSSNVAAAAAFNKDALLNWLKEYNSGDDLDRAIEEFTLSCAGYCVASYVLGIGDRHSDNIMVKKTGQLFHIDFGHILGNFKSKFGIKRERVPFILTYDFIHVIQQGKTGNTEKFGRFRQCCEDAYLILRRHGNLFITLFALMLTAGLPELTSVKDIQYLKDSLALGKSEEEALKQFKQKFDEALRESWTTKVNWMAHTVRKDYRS

The term IC50 denotes the midpoint of a concentration-inhibition curve. As for `O=c1c2c(Cl)cccc2nc([C@@H](Nc2ncnc3nc[nH]c23)C2CCC2)n1-c1ccccc1`, the viability at 10 µM in experiment [1] amounted to 52.8%. Also, the viability at 20 µM in experiment [2] was 54.7%. The IC50 was determined as 490 nM in experiment [3], 470 nM in experiment [4], 63.8 nM in experiment [5] and 1.7 nM in experiment [6]. Besides, the Ratio IC50 in experiment [7] was determined as 37.5.
In the case of `O=c1c2c(F)cccc2nc([C@@H](Nc2ncnc3nc[nH]c23)C2CCC2)n1-c1ccccc1`, the viability at 10 µM in experiment [1] worked out at 43%. In addition, the viability at 20 µM in experiment [2] came out at 76.5%. Also, the half-maximal inhibitory concentration (IC50) came out at 879 nM in experiment [3], 854 nM in experiment [4], 155 nM in experiment [5] and 2.05 nM in experiment [6]. Moreover, the Ratio IC50 in experiment [7] was found to be 75.6.
With `CCC[C@H](Nc1ncnc2nc[nH]c12)c1nc2cccc(F)c2c(=O)n1-c1ccccc1`, in experiment [1], the viability at 10 µM stood at 34.4%. In addition, the viability at 20 µM in experiment [2] turned out to be 60.7%. In addition, the IC50 was 385 nM in experiment [3], 440 nM in experiment [4], 72.2 nM in experiment [5] and 1.08 nM in experiment [6]. In addition, the Ratio IC50 in experiment [7] was 66.8.
In the case of `CC(C)[C@H](Nc1ncnc2nc[nH]c12)c1nc2cccc(Cl)c2c(=O)n1-c1ccccc1`, the viability at 10 µM in experiment [1] was determined as 29.7%. Also, the viability at 20 µM in experiment [2] amounted to 56.4%. Also, the IC50 in experiment [3] worked out at 356 nM; in experiment [4] it was 1040 nM; in experiment [5], 62.5 nM; in experiment [6], 0.5 nM. Moreover, in experiment [7], the Ratio IC50 stood at 125.
Regarding `CCC[C@H](Nc1ncnc2nc[nH]c12)c1nc2cccc(C(F)(F)F)c2c(=O)n1-c1ccccc1`, the viability at 10 µM in experiment [1] is 36.4%. In experiment [2], the viability at 20 µM was found to be 52.2%. The half-maximal inhibitory concentration (IC50) is 326 nM in experiment [3], more than 1000 nM in experiment [4], 56.3 nM in experiment [5] and 3.23 nM in experiment [6]. In addition, the Ratio IC50 in experiment [7] worked out at 17.4.
Take `C[C@H](Nc1ncnc2nc[nH]c12)c1nc2cccc(N)c2c(=O)n1-c1ccccc1`: the viability at 10 µM in experiment [1] was determined as 36.9%. The viability at 20 µM in experiment [2] came to 80.9%. Also, the IC50 in experiment [3] came to 127 nM; in experiment [4] it was 250 nM; in experiment [5] it was 7.5 nM; in experiment [6] it was 0.4 nM. Further, the Ratio IC50 in experiment [7] amounted to 18.8.
With `CC[C@H](Nc1ncnc2nc[nH]c12)c1nc2cccc(N)c2c(=O)n1-c1ccccc1`, the viability at 10 µM in experiment [1] came to 45.8%. Also, the viability at 20 µM in experiment [2] was 83.6%. Besides, the IC50 in experiment [3] stood at 475 nM; in experiment [4] it was 287 nM; in experiment [5], 24.7 nM; in experiment [6] it was 1.3 nM. Moreover, in experiment [7], the Ratio IC50 worked out at 19.
Regarding `Nc1cccc2nc([C@@H](Nc3ncnc4nc[nH]c34)C3CC3)n(-c3ccccc3)c(=O)c12`, in experiment [1], the viability at 10 µM was found to be 23.5%. In experiment [2], the viability at 20 µM came to 65.8%. Besides, the IC50 in experiment [3] is 369 nM; in experiment [4] it was 562 nM; in experiment [5] it was 24.7 nM; in experiment [6] it was 1.07 nM. In addition, in experiment [7], the Ratio IC50 is 23.1.
Take `CC(C)[C@H](Nc1ncnc2nc[nH]c12)c1nc2cccc(F)c2c(=O)n1-c1ccccc1`: the viability at 10 µM in experiment [1] is 63.4%. For the same compound, in experiment [2], the viability at 20 µM is 86.2%. The half-maximal inhibitory concentration (IC50) turned out to be 878 nM in experiment [3], 1670 nM in experiment [4], 313 nM in experiment [5] and 1.82 nM in experiment [6]. Moreover, the Ratio IC50 in experiment [7] came to 172.
As for `O=c1c2c(Cl)cccc2nc([C@@H](Nc2ncnc3nc[nH]c23)C2CC2)n1-c1ccccc1`, the viability at 10 µM in experiment [1] was 36.7%. The viability at 20 µM in experiment [2] was 56.5%. Moreover, the IC50 turned out to be 205 nM in experiment [3], 87.6 nM in experiment [4], 10.4 nM in experiment [5] and 0.6 nM in experiment [6]. Further, the Ratio IC50 in experiment [7] came to 17.3.
Consider `CCC[C@H](Nc1ncnc2nc[nH]c12)c1nc2cccc(Cl)c2c(=O)n1-c1ccccc1`, for which, in experiment [1], the viability at 10 µM is 29.3%. The viability at 20 µM in experiment [2] turned out to be 24.7%. For the same compound, the IC50 in experiment [3] was 301 nM; in experiment [4], 129 nM; in experiment [5], 18.3 nM; in experiment [6] it was 0.5 nM. Besides, the Ratio IC50 in experiment [7] was determined as 36.6.
`C[C@H](Nc1ncnc2nc[nH]c12)c1nc2cccc(F)c2c(=O)n1-c1ccccc1`: in experiment [1], the viability at 10 µM came to 46.1%. Also, the viability at 20 µM in experiment [2] is 63.7%. The IC50 stood at 152 nM in experiment [3], 145 nM in experiment [4], 15.3 nM in experiment [5] and 0.5 nM in experiment [6]. The Ratio IC50 in experiment [7] came to 30.6.
For `O=c1c2cc(F)ccc2nc([C@@H](Nc2ncnc3nc[nH]c23)C2CC2)n1-c1ccccc1`, the viability at 10 µM in experiment [1] was 24.4%. The viability at 20 µM in experiment [2] was determined as 68.1%. Moreover, the IC50 amounted to 295 nM in experiment [3], 200 nM in experiment [4], 29.2 nM in experiment [5] and 1.09 nM in experiment [6]. Besides, the Ratio IC50 in experiment [7] was 26.8.
